ChEMBL document CHEMBL1165881, “Synthesis and cytotoxicity evaluation of (tetrahydro-beta-carboline)-1,3,5-triazine hybrids as anticancer agents” (Eur J Med Chem, 2010)
pIC50: −log10 of the molar value.

What was measured:
[1] = system: MDA-MB-231; assay: Cell cycle arrest in human MDA-MB-231 cells assessed as accumulation at G1 phase at 0.5 uM after 24 hrs using propidium iodide staining by flow cytometry; assay type: functional
[2] = system: MDA-MB-231; assay: Cell cycle arrest in human MDA-MB-231 cells assessed as accumulation at S phase at o.74 uM after 24 hrs using propidium iodide staining by flow cytometry; assay type: functional
[3] = system: MDA-MB-231; assay: Cell cycle arrest in human MDA-MB-231 cells assessed as accumulation at G2 phase at o.74 uM after 24 hrs using propidium iodide staining by flow cytometry; assay type: functional
[4] = system: MCF7; assay: Cell cycle arrest in human MCF7 cells assessed as accumulation at S phase at o.74 uM after 24 hrs using propidium iodide staining by flow cytometry; assay type: functional
[5] = system: PA-1; assay: Cytotoxicity against human PA1 cells after 72 hrs by MTT assay; assay type: functional, cell-based; details: pa-1; read-out: IC50
Summary of the method: (§1)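 Seeded at 5000–10000 cells/well, incubated at 37 °C in CO2 with compounds at a range of concentrations, controls included, in triplicate wells. After 72 h, MTT solution (5 mg/mL) added; absorbance read at 540 nm. % cytotoxicity = 100 × [1 − (X/R1)] versus control absorbance; IC50 by nonlinear regression. Values are means of at least two independent experiments, three determinations each.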

[6] = system: MCF7; assay: Cell cycle arrest in human MCF7 cells assessed as accumulation at G1 phase at 0.5 uM after 24 hrs using propidium iodide staining by flow cytometry; assay type: functional
[7] = system: MDA-MB-231; assay: Cell cycle arrest in human MDA-MB-231 cells assessed as accumulation at G2 phase at 0.5 uM after 24 hrs using propidium iodide staining by flow cytometry; assay type: functional
[8] = system: MCF7; assay: Cell cycle arrest in human MCF7 cells assessed as accumulation at S phase at 0.5 uM after 24 hrs using propidium iodide staining by flow cytometry; assay type: functional
[9] = system: MDA-MB-231; assay: Cell cycle arrest in human MDA-MB-231 cells assessed as accumulation at S phase at 0.5 uM after 24 hrs using propidium iodide staining by flow cytometry; assay type: functional
[10] = system: MIA PaCa-2; assay: Cytotoxicity against human MIAPaCa2 cells after 72 hrs by MTT assay; assay type: functional, cell-based; details: mia paca-2; read-out: IC50; summary of the method: as §1
[11] = system: MDA-MB-231; assay: Cell cycle arrest in human MDA-MB-231 cells assessed as accumulation at G1 phase at o.74 uM after 24 hrs using propidium iodide staining by flow cytometry; assay type: functional
[12] = system: MCF7; assay: Cell cycle arrest in human MCF7 cells assessed as accumulation at G1 phase at o.74 uM after 24 hrs using propidium iodide staining by flow cytometry; assay type: functional
[13] = system: MCF7; assay: Cell cycle arrest in human MCF7 cells assessed as accumulation at G2 phase at 0.5 uM after 24 hrs using propidium iodide staining by flow cytometry; assay type: functional
[14] = system: DU-145; assay: Cytotoxicity against human DU145 cells after 72 hrs by MTT assay; assay type: functional, cell-based; details: du-145; read-out: IC50; summary of the method: as §1
[15] = system: A549; assay: Cytotoxicity against human […] cells after 72 hrs by MTT assay; assay type: functional, cell-based; details: a549; read-out: IC50; summary of the method: as §1
[16] = system: SW-620; assay: Cytotoxicity against human SW620 cells after 72 hrs by MTT assay; assay type: functional, cell-based; details: sw-620; read-out: IC50; summary of the method: as §1
[17] = system: KB; assay: Cytotoxicity against human KB cells after 72 hrs by MTT assay; assay type: functional, cell-based; details: kb; summary of the method: as §1
[18] = system: K562; assay: Cytotoxicity against human K562 cells after 72 hrs by MTT assay; assay type: functional, cell-based; details: Homo sapiens, K562, 72 h; read-out: IC50; summary of the method: as §1
[19] = Cytotoxicity against mouse NIH/3T3 cells after 72 hrs by MTT assay; assay type: cell-based, NIH3T3; details: nih3t3; read-out: IC50; summary of the method: as §1
[20] = system: MCF7; assay: Cytotoxicity against human MCF7 cells after 72 hrs by MTT assay; assay type: functional, cell-based; details: mcf7; read-out: IC50; summary of the method: as §1
[21] = system: MCF7; assay: Cell cycle arrest in human MCF7 cells assessed as accumulation at G2 phase at o.74 uM after 24 hrs using propidium iodide staining by flow cytometry; assay type: functional

Which Activity [1] does the source give for `COC(=O)[C@@H]1Cc2c([nH]c3ccccc23)[C@@H](c2ccc(OC)cc2)N1c1nc(N2CCN(C)CC2)nc(N2CCN(C)CC2)n1` here?
Its Activity is 64.63%.

And the Activity [2]?
The Activity was 21.91%.

What about the Activity [3] of the same compound?
The Activity was 12.98%.

What about the Activity [4] of the same compound?
Its Activity is 0.12%.

And the pIC50 [5]?
The pIC50 was 5.74.

What about the Activity [6] of the same compound?
Its Activity is 64.4%.

What about the Activity [7] of the same compound?
The Activity was 12.63%.

And the Activity [8]?
Its Activity is 35.5%.

And the Activity [9]?
The Activity was 22.74%.

What about the pIC50 [10] of the same compound?
The pIC50 was 5.64.

And the Activity [11]?
The Activity was 65.11%.

And the Activity [12]?
The Activity was 76.68%.

And the Activity [13]?
The Activity was 0.09%.

What about the pIC50 [14] of the same compound?
Its pIC50 is 5.17.

What about the pIC50 [15] of the same compound?
The pIC50 was 5.68.

And the pIC50 [16]?
The pIC50 was 5.87.

And the pIC50 [17]?
The pIC50 was 5.09.

And the pIC50 [18]?
Its pIC50 is 5.34.

And the pIC50 [19]?
The pIC50 was 5.71.

And the pIC50 [20]?
The pIC50 was 6.13.

What about the Activity [21] of the same compound?
Its Activity is 23.2%.
